Data: ChEMBL document CHEMBL4219120, “Synthesis and SAR study of new hydroxy and chloro-substituted 2,4-diphenyl 5H-chromeno[4,3-b]pyridines as selective topoisomerase IIα-targeting anticancer agents” (Bioorg Med Chem, 2018)
Calls of active or inactive are those of the source. No cut-off for these calls is given here.

Legend:
[1] = biological target: DNA topoisomerase 2-alpha (Homo sapiens) (UniProt P11388); experiment: Inhibition of recombinant human topoisomerase 2alpha assessed as decrease in relaxation of supercoiled pBR322 DNA at 20 uM after 30 mins by agarose gel electrophoresis relative to control
DNA topoisomerase 2-alpha (Homo sapiens), sequence (P11388 whole entry): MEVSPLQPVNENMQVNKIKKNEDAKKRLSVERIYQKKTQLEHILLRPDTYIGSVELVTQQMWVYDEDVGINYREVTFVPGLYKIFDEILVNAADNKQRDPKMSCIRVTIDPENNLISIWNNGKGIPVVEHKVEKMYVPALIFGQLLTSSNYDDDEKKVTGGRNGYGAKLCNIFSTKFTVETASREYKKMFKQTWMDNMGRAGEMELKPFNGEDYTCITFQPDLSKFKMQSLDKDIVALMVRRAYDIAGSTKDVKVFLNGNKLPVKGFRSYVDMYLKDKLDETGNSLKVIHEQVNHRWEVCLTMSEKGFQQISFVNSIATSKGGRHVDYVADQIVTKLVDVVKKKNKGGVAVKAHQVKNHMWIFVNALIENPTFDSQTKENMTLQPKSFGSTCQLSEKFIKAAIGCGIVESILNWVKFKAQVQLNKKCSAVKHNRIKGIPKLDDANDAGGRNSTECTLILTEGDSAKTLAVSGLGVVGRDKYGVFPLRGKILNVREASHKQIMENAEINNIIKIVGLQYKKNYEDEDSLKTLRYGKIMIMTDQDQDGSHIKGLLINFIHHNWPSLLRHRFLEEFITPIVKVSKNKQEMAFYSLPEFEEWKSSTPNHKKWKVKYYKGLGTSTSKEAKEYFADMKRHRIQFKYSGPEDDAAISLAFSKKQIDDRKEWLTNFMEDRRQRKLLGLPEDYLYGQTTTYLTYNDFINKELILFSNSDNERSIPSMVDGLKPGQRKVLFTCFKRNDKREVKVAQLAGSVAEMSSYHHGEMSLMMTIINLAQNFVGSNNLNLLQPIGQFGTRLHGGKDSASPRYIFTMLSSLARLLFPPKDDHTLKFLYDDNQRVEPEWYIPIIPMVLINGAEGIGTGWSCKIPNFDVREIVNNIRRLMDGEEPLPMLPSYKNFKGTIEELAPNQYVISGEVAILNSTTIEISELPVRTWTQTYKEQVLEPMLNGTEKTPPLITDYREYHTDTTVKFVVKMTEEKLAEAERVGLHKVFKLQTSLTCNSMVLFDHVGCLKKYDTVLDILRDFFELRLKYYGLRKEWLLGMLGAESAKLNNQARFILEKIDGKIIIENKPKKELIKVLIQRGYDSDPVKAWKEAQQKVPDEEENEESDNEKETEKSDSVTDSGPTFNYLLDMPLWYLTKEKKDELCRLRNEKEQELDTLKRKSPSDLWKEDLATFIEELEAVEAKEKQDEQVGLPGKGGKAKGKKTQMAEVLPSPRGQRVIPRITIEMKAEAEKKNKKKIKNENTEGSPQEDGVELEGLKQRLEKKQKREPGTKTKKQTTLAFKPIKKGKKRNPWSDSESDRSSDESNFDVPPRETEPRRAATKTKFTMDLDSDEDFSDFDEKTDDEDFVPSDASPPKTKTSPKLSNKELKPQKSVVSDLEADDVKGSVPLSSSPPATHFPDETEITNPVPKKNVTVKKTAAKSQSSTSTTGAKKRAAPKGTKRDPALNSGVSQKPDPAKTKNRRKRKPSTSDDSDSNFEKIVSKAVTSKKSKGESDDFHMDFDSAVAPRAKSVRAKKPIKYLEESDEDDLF
In short: (§1)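 Recombinant human topo IIα (1 unit) with 100 ng supercoiled pBR322 in 10 mM Tris-HCl pH 7.9, 50 mM NaCl, 50 mM KCl, 5 mM MgCl2, 1 mM EDTA, 1 mM ATP, 15 µg/mL BSA, 30 min at 37 °C. Quenched with 7 mM EDTA. 0.8% agarose/TAE gel, 50 V, 1 h; EtBr stain; UV densitometry. Compounds came from 20 mM DMSO stocks. 20 µM was tested only when inhibition at 100 µM exceeded 30%. Etoposide was the positive control.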

[2] = tested on: HCT-15; experiment: Antiproliferative activity against human HCT15 cells after 72 hrs by CCK-8 assay; assay type: functional, cell-based; settings: HCT-15, 72 h
In short: (§2)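 Cells seeded at 2-4 x 10^4 per well and grown overnight in medium with 10% FBS (37 °C, 5% CO2). After 4 h FBS starvation, medium was replaced with medium containing graded compound concentrations for 72 h. CCK-8 was added for 4 h more, then absorbance read at 450 nm. IC50 came from a four-parameter logistic fit. Mean ± S.D. of three experiments, each in triplicate.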

[3] = tested on: HeLa; experiment: Potency index, ratio of etoposide IC50 to compound IC50 for human HeLa cells; assay type: functional
[4] = tested on: HeLa; experiment: Potency index, ratio of adriamycin IC50 to compound IC50 for human HeLa cells; assay type: functional
[5] = tested on: HeLa; experiment: Antiproliferative activity against human HeLa cells after 72 hrs by CCK-8 assay; assay type: functional, cell-based; in short: as §2
[6] = biological target: DNA topoisomerase 2-alpha (Homo sapiens) (UniProt P11388); experiment: Inhibition of recombinant human topoisomerase 2alpha assessed as decrease in relaxation of supercoiled pBR322 DNA at 100 uM after 30 mins by agarose gel electrophoresis relative to control; in short: as §1
[7] = tested on: T47D; experiment: Antiproliferative activity against human T47D cells after 72 hrs by CCK-8 assay; assay type: functional, cell-based; in short: as §2
[8] = biological target: T1, DNA topoisomerase 1 (Homo sapiens) (UniProt P11387); experiment: Inhibition of recombinant human topoisomerase 1 assessed as decrease in relaxation of supercoiled pBR322 DNA at 100 uM after 30 mins by agarose gel electrophoresis relative to control
T1 sequence (whole entry): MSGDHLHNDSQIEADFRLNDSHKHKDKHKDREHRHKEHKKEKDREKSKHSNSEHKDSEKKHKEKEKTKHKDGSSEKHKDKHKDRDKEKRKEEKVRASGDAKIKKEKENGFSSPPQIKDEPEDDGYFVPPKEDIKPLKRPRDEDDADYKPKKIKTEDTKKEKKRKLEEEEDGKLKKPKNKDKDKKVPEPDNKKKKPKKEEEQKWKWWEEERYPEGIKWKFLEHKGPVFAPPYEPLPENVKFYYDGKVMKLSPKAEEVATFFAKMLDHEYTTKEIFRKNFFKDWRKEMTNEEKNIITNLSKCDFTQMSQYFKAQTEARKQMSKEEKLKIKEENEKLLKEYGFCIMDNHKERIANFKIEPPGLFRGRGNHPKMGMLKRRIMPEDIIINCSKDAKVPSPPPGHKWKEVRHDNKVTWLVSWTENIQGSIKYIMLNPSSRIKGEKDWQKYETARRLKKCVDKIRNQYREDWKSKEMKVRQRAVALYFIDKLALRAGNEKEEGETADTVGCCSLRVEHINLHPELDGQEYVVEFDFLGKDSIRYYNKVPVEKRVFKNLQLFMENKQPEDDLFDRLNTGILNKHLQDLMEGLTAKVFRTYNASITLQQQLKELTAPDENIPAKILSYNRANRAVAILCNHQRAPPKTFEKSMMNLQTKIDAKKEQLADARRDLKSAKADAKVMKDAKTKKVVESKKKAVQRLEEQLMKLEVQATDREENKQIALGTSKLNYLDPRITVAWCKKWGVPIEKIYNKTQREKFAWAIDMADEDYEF
In short: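 Supercoiled pBR322 (100 ng) with 1 unit recombinant human topo I in 10 mM Tris-HCl pH 7.9, 150 mM NaCl, 0.1% BSA, 0.1 mM spermidine, 5% glycerol, 30 min at 37 °C. Stopped with SDS/dye stop solution. Run on 0.8% agarose in TAE, 50 V, 1 h; EtBr-stained; bands quantitated under UV. Compounds came from 20 mM DMSO stocks. 20 µM was tested only when inhibition at 100 µM exceeded 30%. Camptothecin was the positive control.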

[9] = biological target: DNA topoisomerase 2-alpha (Homo sapiens) (UniProt P11388); experiment: Potency index, ratio of compound effect for recombinant human topoisomerase 2alpha to etoposide effect for recombinant human topoisomerase 2alpha at 20 uM
[10] = biological target: T1, DNA topoisomerase 1 (Homo sapiens); experiment: Inhibition of recombinant human topoisomerase 1 assessed as decrease in relaxation of supercoiled pBR322 DNA at 100 uM after 30 mins by agarose gel electrophoresis relative to camptothecin
[11] = biological target: DNA topoisomerase 2-alpha (Homo sapiens) (UniProt P11388); experiment: Inhibition of recombinant human topoisomerase 2alpha assessed as decrease in relaxation of supercoiled pBR322 DNA at 20 uM after 30 mins by agarose gel electrophoresis relative to etoposide
[12] = biological target: DNA topoisomerase 2-alpha (Homo sapiens) (UniProt P11388); experiment: Inhibition of recombinant human topoisomerase 2alpha assessed as decrease in relaxation of supercoiled pBR322 DNA at 100 uM after 30 mins by agarose gel electrophoresis relative to etoposide

SMILES	inhibition [1] [%]	IC50 [2] [µM]	Ratio IC50 [3]	Ratio IC50 [4]	IC50 [5] [µM]	inhibition [6] [%]	IC50 [7] [µM]	inhibition [8]	Ratio [9]	fold change (FC) [10]	fold change (FC) [11]	fold change (FC) [12]
Oc1ccc(-c2cc(-c3cccc(Cl)c3)c3c(n2)-c2ccccc2OC3)cc1	12.1	3.41	15.2	2.6	0.66	79.5	1.27	22.8%				
Oc1ccc(-c2cc(-c3ccccc3Cl)nc3c2COc2ccccc2-3)cc1	74.5	1.74			2.11	82.7	0.75	inactive	2	inactive	2.1	1.24
